Assay results published in PMC9948202 (ACS Omega, 2023).

Experiments:
hNTS2 = settings: cited from earlier work
hNTS1 = settings: read-out: Ki toward hNTS1; cited from earlier work
NTS1 = settings: cited from earlier work
NTS2 = NTS2 (Homo sapiens, UniProt O95665); assay: Calcium imaging assay; assay type: cell-based
How it was run: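 HT-29 cells grown overnight on glass slides (5 × 10^5 cells, 37 °C, 5% CO2), loaded 30 min in the dark with 100 μM fluo-8 AM, 0.4% pluronic acid and 2.5 mM probenecid in RPMI. Perfused with bicarbonate-glucose buffer (95% O2/5% CO2, pH 7.4, room temperature), washed 10 min. Test compound 10–11 to 10–5 M by rapid perfusion; levocabastine as positive control. Ex 490/Em 514 nm; ΔF/F (%) vs baseline, normalized to levocabastine stimulation; twice in duplicate, 20 cells analysed.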

Sequence of NTS2 (O95665 whole entry, the tested form may be a part): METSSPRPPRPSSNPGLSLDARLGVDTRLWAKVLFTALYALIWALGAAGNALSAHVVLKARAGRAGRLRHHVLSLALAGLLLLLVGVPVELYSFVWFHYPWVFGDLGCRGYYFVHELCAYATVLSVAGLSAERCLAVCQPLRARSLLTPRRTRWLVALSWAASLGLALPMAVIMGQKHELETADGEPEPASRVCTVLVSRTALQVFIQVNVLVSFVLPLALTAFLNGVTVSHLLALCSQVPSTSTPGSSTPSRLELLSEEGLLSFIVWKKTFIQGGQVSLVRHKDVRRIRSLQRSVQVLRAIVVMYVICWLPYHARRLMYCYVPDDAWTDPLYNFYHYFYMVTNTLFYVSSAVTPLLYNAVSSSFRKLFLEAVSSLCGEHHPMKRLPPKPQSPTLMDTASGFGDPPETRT

## H-Lys-Lys-Pro-(D)Trp-Ile-TMSAla-OH [JMV 5504]
hNTS2
  selectivity index hNTS1/hNTS2: 423
hNTS2; read-out: Ki toward hNTS2
  Ki: 8.5 nM
hNTS1
  Ki: 3600 nM
NTS1
  hypothermic effect: no hypothermic effect

## C[C@@H]1CN([C@H]2CC[C@](C#N)(c3ccc(F)cc3)CC2)CC[C@]1(C(=O)O)c1ccccc1 [levocabastine]
NTS2
  EC50: 118 nM
